Test results from article PMC6319658 (Journal of natural products, 2018).

Columns and labels:
[1] = tested on: SUMO conjugation enzymatic cascade; type: biochemical; settings: read-out: IC50, inhibition of SUMOylation of a substrate peptide; in vitro electrophoretic mobility shift assay
[2] = tested on: 60 human tumor cell lines; test: NCI-60 cell line screening assay; type: cell-based; settings: for growth suppression of cell lines that harbor the B-Raf V600E mutation: Colo205 colon, MALM-3M, SK-MEL-5, MDA-MB-435 melanoma cell lines; for pattern of cytotoxicity at the GI50 level: NCI-60 screen
Method in brief: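 Test compounds were submitted as DMSO solutions to the NCI-60 screen for cytotoxicity across 60 human tumor cell lines. The response patterns were analysed with bioinformatics tools on the public CellMiner site.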

[3] = tested on: B-Raf; test: Raf kinase catalytic activity assay; type: biochemical; settings: 10 μM compound; data not shown
[4] = tested on: C-Raf; test: Raf kinase catalytic activity assay; type: biochemical; settings: 10 μM compound; data not shown
[5] = tested on: MEK; test: MEK1 kinase activity assay; type: biochemical; settings: 10 μM compound; data not shown
[6] = tested on: ERK; test: ERK kinase catalytic activity assay; type: biochemical; settings: data not shown
[7] = tested on: Colo205 cells that harbor the V600E B-Raf mutation; test: Western blot analysis of ERK signaling cascade proteins in Colo205 cells; type: cell-based, human; settings: for total protein levels of B-Raf, C-Raf, and MEK / ERK protein levels: 18 h treatment
[8] = tested on: cells; settings: cited from earlier work

| Compound | IC50 [1] | growth suppression of cell lines that harbor the B-Raf V600E mutation [2] | pattern of cytotoxicity at the GI50 level [2] | inhibition of kinase catalytic activity of B-Raf [3] | inhibition of kinase catalytic activity of C-Raf [4] | inhibition of kinase catalytic activity of MEK [5] | inhibition of kinase catalytic activity of ERK [6] | total protein levels of B-Raf, C-Raf, and MEK ([7]; 1 μM) | ERK protein levels ([7]; 10 μM) | total protein levels of B-Raf, C-Raf, and MEK ([7]; 10 μM) | reactive oxygen species (ROS) in cells [8] | phosphorylation (activation) of MEK and ERK ([7]; 1 μM) | phosphorylation of MEK and subsequent activation of ERK ([7]; positive control) | total protein concentrations in the pathway ([7]; positive control) |
| --- | --- | --- | --- | --- | --- | --- | --- | --- | --- | --- | --- | --- | --- | --- |
| O=C1C2=C(SCCN2)C2=NCCc3c[nH]c1c32 [Compound 6, macrophilone F] | > 100 µM | – | – | – | – | – | – | – | – | – | – | – | – | – |
| CSC1=C(N)C(=O)c2[nH]cc(CO)c2C1=N [Compound 1, macrophilone A] | – | most potent | selective cytotoxicity | no reduction in kinase activity | no reduction in kinase activity | no reduction in kinase activity | no reduction in kinase activity | effective at reducing these proteins | no corresponding loss | striking reductions | increase in reactive oxygen species | – | – | – |
| N=C1C2=C(NCCS2)C(=O)c2[nH]cc(CO)c21 [Compound 3, macrophilone C] | – | most potent | selective cytotoxicity | no reduction in kinase activity | no reduction in kinase activity | no reduction in kinase activity | no reduction in kinase activity | – | no corresponding loss | striking reductions | – | increased phosphorylation | – | – |
| CN(C)CCOc1ccc(-c2nc(-c3ccc4c(c3)CC/C4=N\O)c(-c3ccncc3)[nH]2)cc1 [SB-590885, reference compound] | – | – | – | – | – | – | – | – | – | – | – | – | blocked phosphorylation of MEK | no significant impact |
| N=C1C2=C(NCC[S+]2[O-])C(=O)c2[nH]cc(CO)c21 (stereo not drawn) [Compound 4, macrophilone D] | – | – | selective cytotoxicity | no reduction in kinase activity | no reduction in kinase activity | no reduction in kinase activity | no reduction in kinase activity | – | no corresponding loss | striking reductions | – | increased phosphorylation | – | – |
